Source: PubChem BioAssay (The Scripps Research Institute Molecular Screening Center)
In the library only some 3.2% were active in any assay of this set; here they are far more common.
OX1R antag-1: OX1R (human) antagonism; actives 1.8% (n = 330,000); inhibition, % at 6.6 µM; OX1R-expressing cells, FRET antagonist read-out; AID 485270; in the data active means inhibition mostly above about 38%, no sharp cut-off; inactive means mostly below about 40%;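 further: 0% = agonist challenge alone and 100% = reference antagonist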
GPR7 antagonist: antagonists of human GPR7 (neuropeptides B/W receptor 1). P48145. actives 1.1% (n = 290,000). AID 1861. GPR7-expressing cells, fluorescence antagonist assay. inhibition, % at 4.4 µM; in the data active means inhibition above about 16%, passing the limit was not always enough;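 further: cells stimulated with the agonist NPW; 0% = agonist with vehicle and 100% = vehicle without agonist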
TRPML3 ag: human mucolipin-3 channel agonism; AID 1448; Q8TDD5; HEK293 TRPML3-YFP, Fluo-8 calcium fluorescence; 100% = the carbachol control signal; actives 0.29% (n = 220,000); activation, % at 3 µM;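 active means activation above its plate's cutoff, the mean activation of the plate's test wells plus 3 SD, cut at about 12% in these data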;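 further: 0% = DMSO only wells and 100% = carbachol wells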
Target sequence (Q8TDD5 whole entry, looked up): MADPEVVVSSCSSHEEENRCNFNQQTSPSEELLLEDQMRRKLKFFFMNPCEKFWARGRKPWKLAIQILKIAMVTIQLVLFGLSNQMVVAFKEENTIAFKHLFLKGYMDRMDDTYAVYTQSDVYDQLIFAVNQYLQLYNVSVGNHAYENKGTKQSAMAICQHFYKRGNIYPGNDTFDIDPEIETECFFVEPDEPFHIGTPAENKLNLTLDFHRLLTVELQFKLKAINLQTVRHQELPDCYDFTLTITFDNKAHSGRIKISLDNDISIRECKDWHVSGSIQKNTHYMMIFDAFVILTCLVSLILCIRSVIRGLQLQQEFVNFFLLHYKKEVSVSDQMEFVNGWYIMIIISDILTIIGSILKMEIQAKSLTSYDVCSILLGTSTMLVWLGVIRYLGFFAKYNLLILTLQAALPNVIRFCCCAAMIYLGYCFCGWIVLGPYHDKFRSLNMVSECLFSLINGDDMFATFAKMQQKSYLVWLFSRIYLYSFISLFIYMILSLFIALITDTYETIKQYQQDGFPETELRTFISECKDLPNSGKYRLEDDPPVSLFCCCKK
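Material: TRPML3-YFP stable HEK293 cells | Dosing: One concentration, 3 µM nominal, 0.3% DMSO | Timing: 125 s total fluorescence read per well | Technique: Fluo-8 calcium dye fluorescence, ex 470-495, em 515-575 nm | Measure: Percent activation from peak-to-basal fluorescence ratio, scaled between DMSO and carbachol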
CHO parental Ca: signal in parental CHO cells, OX1R antagonist counter-screen. parental CHO-K1, ATP-induced calcium, Fluo-8 fluorescence. inhibition, % at 5.6 µM. actives 0.63% (n = 330,000);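 active means inhibition above that plate's mean sample inhibition plus 3 SD, cut at about 26% in these data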;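 further: 0% = ATP-challenged DMSO wells and 100% = DMSO wells without ATP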
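Assay system – parental CHO cells · Reagent – ATP stimulus · Detection – intracellular calcium via Fluo-8 no-wash fluorescent dye · Evaluation – percent inhibition of ATP-evoked calcium rise, normalized to controls · Controls – ATP wells versus no-ATP DMSO wells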
OX1R antag-2: blocks the human orexin 1 receptor. O43613. CHO/OX1R cells, Fluo-8 calcium fluorescence, orexin A. inhibition, % at 5 µM. actives 0.43% (n = 330,000);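 active means inhibition above its plate's threshold, mean inhibition of all tested compounds on the plate plus 3 SD, cut at about 37% in these data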;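 further: 0% = orexin A challenge wells and 100% = SB-334867-A antagonist wells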
TRPN1 ag: agonists of zebrafish TRPN1 channel; HEK293 zebrafish TRPN1-YFP, Fluo-8 calcium fluorescence; 100% = response to 87 µM carbachol; activation, % at 3 µM; actives 0.18% (n = 220,000);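 active means activation above its plate's cutoff, the mean activation of test wells on that plate plus 3 SD, cut at about 19% in these data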;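 further: 0% = DMSO alone and 100% = 87 µM carbachol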
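Assay system: Zebrafish TRPN1-YFP in HEK293 cells | Incubation: Dye loading 1 h at 37 °C, then 30 min room temperature | Measured by: Kinetic Fluo-8 fluorescence, ex 470-495, em 515-575 nm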
Starred values were filed as active, the others as inactive; / = no result given.

SMILES	OX1R antag-1	GPR7 antagonist	TRPML3 ag	CHO parental Ca	OX1R antag-2	TRPN1 ag
Cc1ccc(S(=O)(=O)N(CC(=O)NCC2CCCO2)Cc2cccc(C)c2)cc1 (centres undefined)	14	-4	/	-15	-25	/
CCN(C(=O)COc1cc(=O)n(CC)c2ccccc12)c1cccc(Cl)c1	47*	3	-1	-12	-31	0
Nc1ccccc1C#Cc1ccc([N+](=O)[O-])cc1	5	/	/	-2	-3	/
CC(C)Sc1nc(N)nc(-c2cccs2)c1C#N	32	-3	0	-16	-3	0
CCN1C(=O)/C(=C\C=C\c2ccccc2[N+](=O)[O-])SC1=S	/	-16	1	/	/	1
COc1cc(-c2nc(C(=O)NCC3CCCO3)cc3c2[nH]c2ccccc23)cc(OC)c1OC (centres undefined)	34	-2	/	7	-12	/
O=C(CCCN1C(=O)/C(=C\c2cccs2)SC1=S)Nc1ccc(O)cc1	31	6	/	-6	-11	/
O=C(COC(=O)c1cc(-c2cccs2)nc2ccccc12)NCc1ccco1	72*	-6	-1	-12	17	0
CC(=O)Nc1ccc2c(c1)ncn2-c1ccccc1	6	-3	1	-5	9	0
CN(Cc1ccccc1)C(=O)COC(=O)C1CCN(S(=O)(=O)c2ccc3c(c2)OCCO3)CC1	4	/	/	-29	-11	/
Cc1ccc(Cn2c(C3CCCN3c3nc(-c4cc(Cl)c(N)c(Cl)c4)cs3)nc3cc(Cl)c(Cl)cc32)cc1 (centres undefined)	35	/	/	-15	-22	/
O=C(COc1ccc(OCc2ccccc2)cc1)NC1CCOC1=O (centres undefined)	28	7	1	38*	-2	2
CCN1C(=O)/C(=C/c2ccc(N3CCCC3)cc2)NC1=S	27	10	11	62*	74*	42*
Cc1nc(S(=O)(=O)Cc2ccccc2Cl)nc2c1CCC2	25	-12	1	-11	-25	2
N#Cc1cc([N+](=O)[O-])ccc1NC(=O)CSc1n[nH]c(=O)n1C1CC1	33*	/	/	-1	-4	/
Cc1ccc(-c2cc(=O)c3cc(F)ccc3[nH]2)cc1	26	7	0	0	-7	1
Cc1nn2c(CN(C(=O)CN3CCOCC3)c3ccccc3)nnc2c2ccccc12	15	4	0	-8	-10	1
COc1ccc2cc3cc(C(=O)NCC4CCCO4)oc3nc2c1 (centres undefined)	74*	0	2	-10	-4	2
O=C(Nc1ccc(-c2ccccc2)cc1)c1ccc2c(c1)S(=O)(=O)c1ccccc1C2=O	14	/	/	-3	-12	/
O=C(Cn1ccc2cc(S(=O)(=O)N3CCCC3)ccc21)NCCc1ccccc1	55*	-1	/	-4	21	/
CCCCSc1nc(C)cc(SCC(=O)N/N=C/c2cccc(OC)c2O)n1	70	-13	1	34*	57*	-1
CC(=O)Nc1cccc(NC(=O)C(=O)NCC(c2ccco2)N2CCc3ccccc32)c1 (centres undefined)	30	/	/	-25	-32	/
COc1ccc(NC(=O)CSc2nnc(-c3ccccc3)n2Cc2ccco2)cc1OC	38*	-4	0	-26	-11	1
O=[N+]([O-])c1c(NCCCO)cc(SCc2ccco2)c2nonc12	61*	-2	0	-4	1	0
Nn1c(SCC(=O)Nc2ccc3c(c2)OCCO3)nnc1C(F)(F)F	15	14*	0	-11	-13	0
SMILES	OX1R antag-1	GPR7 antagonist	TRPML3 ag	CHO parental Ca	OX1R antag-2	TRPN1 ag
CCOC(=O)c1c(-c2ccccc2)csc1NC(=O)CSc1nc(C)cc(C)n1	36	8	0	37*	-4	-1
COc1ccc2[nH]cc(CCNC(=O)C3CCCCC3)c2c1	-6	4	/	-6	-23	/
CCN(CC)c1ccc(/C=C(/C#N)c2nc3ccc(C)cc3[nH]2)c(OC(C)C)c1	19	38*	23*	68*	116*	30*
COc1ccc(S(=O)(=O)N2CCC(C(=O)N(C)Cc3ccc(C)o3)CC2)cc1OC	4	/	/	-11	-27	/
Cc1ccc(NC(=O)C2(NC(=O)c3ccccn3)CCCCC2)cc1Br	68*	-2	0	-24	-4	-2
Cn1c(=O)oc2cc(S(=O)(=O)N3CCC(C(=O)NCCc4ccccc4)CC3)ccc21	8	0	0	41*	-6	0
CCC(C)NC(=O)COC(=O)c1cccnc1Nc1ccccc1F (centres undefined)	62*	0	0	-16	-6	-2
Cn1cc([N+](=O)[O-])c(C(=O)N/N=C/c2ccncc2)n1	75*	-12	/	4	8	/
COc1ccc(NC(=O)/C(C#N)=C/c2ccc(Br)o2)cc1	13	6	0	16	-8	1
Cc1ccccc1C(=O)N[C@H](C(=O)OCC(=O)NC1CC1)C(C)C	9	/	/	-5	-4	/
CCC(C)/C(C)=N/Nc1ccc(S(N)(=O)=O)cc1[N+](=O)[O-] (centres undefined)	76*	-18	0	21	-19	-3
O=C(COC(=O)COc1ccccc1)Nc1cccc([N+](=O)[O-])c1	25	-11	0	-2	-9	-1
COC(=O)C(NC(=O)CCc1nnc2ccc(N3CCCCC3)nn12)C(C)C (centres undefined)	-1	-14	/	2	-7	/
NC(=O)c1c(-c2ccc(Cl)cc2Cl)csc1NC(=O)Cc1ccccc1	58*	-6	3	56*	9	7
COC(=O)C1=C(C)N(Cc2ccccc2)C(=NCc2ccccc2)N[C@H]1c1ccccc1	15	/	/	3	35	/
COc1cc(/C=N/NC(=O)CSc2cc(C)c(Br)cc2C)ccc1O	48*	1	0	8	7	0
Cc1ccc(C(=O)CN2C(=O)NC3(CCCCCC3)C2=O)c(C)c1	17	/	/	-18	-36	/
O=S(=O)(Nc1ccccc1)c1ccc(Oc2ncc(C(F)(F)F)cc2Cl)cc1	47*	-4	4	73*	88*	7
O=C1c2cccc(Cl)c2C(=O)N1c1ccccn1	7	/	/	5	-10	/
O=C(OCC(=O)N1CCC(c2ccccc2)=N1)c1ccc(Cl)s1	34*	/	/	-16	34	/
CC(C)Cn1c(N)c(C(=O)COC(=O)c2ccc(O)cc2)c(=O)n(C)c1=O	18	2	2	1	-11	2
